Measurements taken from ChEMBL document CHEMBL2331265, “Physangulidine A, a withanolide from Physalis angulata, perturbs the cell cycle and induces cell death by apoptosis in prostate cancer cells” (2013).
Activity calls are given as the source filed them. The calls are words filed in the database; no cut-off is given here.

Legend:
DU-145 [1] = experiment: Induction of apoptosis in human DU145 cells assessed as viable cells at 10 uM after 24 hrs using annexin V and propidium iodide staining by flow cytometric analysis relative to control; type: functional; details: DU-145, 24 h, read-out: Activity
In short: (§1)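 DU145 plated at 2 × 10^5 per well and adhered 18 h. Then 5 or 10 μM compound, DMSO or untreated, for 24, 48 or 72 h. Trypsinized, PBS-washed, stained with annexin V-FITC plus propidium iodide. By flow cytometry, quadrants scored as viable, apoptotic (annexin+/PI−), necrotic (PI+ only) or late apoptotic/necrotic (double positive).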

DU-145 [2] = experiment: Induction of apoptosis in human DU145 cells using annexin V and propidium iodide staining at 5 uM after 48 hrs by flow cytometric analysis; type: functional; in short: as §1
DU-145 [3] = experiment: Cell cycle arrest in human DU145 cells assessed as accumulation at G2/M phase at 10 uM after 24 hrs using propidium iodide staining by flow cytometry (reference value: 31%); type: functional
DU-145 [4] = experiment: Induction of apoptosis in human DU145 cells assessed as viable cells at 10 uM after 48 hrs using annexin V and propidium iodide staining by flow cytometric analysis relative to control; type: functional; details: DU-145, 48 h, read-out: Activity; in short: as §1
DU-145 [5] = experiment: Induction of cell death in human DU145 cells at 10 uM after 72 hrs by trypan blue exclusion assay; type: functional
In short: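 DU145 left untreated, or given 10 μM compound or DMSO, for 72 h. All adherent and floating cells harvested, stained with trypan blue and counted at once. Result is % blue (nonviable) cells, mean of three independent experiments with standard error.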

DU-145 [6] = experiment: Induction of apoptosis in human DU145 cells assessed as late apoptotic cells at 10 uM after 72 hrs using annexin V and propidium iodide staining by flow cytometric analysis relative to control; type: functional; in short: as §1
PC-3 [7] = experiment: Induction of apoptosis in human PC3 cells assessed as PARP-1 cleavage at 10 uM after 24 to 72 hrs by immunoblotting; type: functional, cell-based
In short: (§2)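 Cells treated with 10 μM compound or DMSO over a time course. Lysed in Tris/NaCl/EDTA/deoxycholate/IGEPAL buffer, pH 7.5, with protease and phosphatase inhibitors. Protein measured by BCA and equal amounts immunoblotted. Membranes blocked in 5% milk, then probed overnight at 4 °C with anti-PARP-1 (200 ng/mL; full length 116 kDa, cleaved 89 kDa) or anti-cleaved caspase-3 (1:1000). GAPDH loading control, chemiluminescent detection.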

DU-145 [8] = experiment: Induction of apoptosis in human DU145 cells assessed as early apoptotic cells at 10 uM after 24 hrs using annexin V and propidium iodide staining by flow cytometric analysis relative to control; type: functional; in short: as §1
DU-145 [9] = experiment: Induction of apoptosis in human DU145 cells assessed as caspase-3 activation at 10 uM after 48 to 72 hrs by immunoblotting; type: functional, cell-based; in short: as §2
PC-3 [10] = experiment: Antiproliferative activity against human PC3 cells at 10 uM; type: functional, cell-based
In short: (§3)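 DU145 in DMEM and PC3 in F-12K, each with 10% FBS and penicillin/streptomycin, at 37 °C, 5% CO2. Compound added directly to the medium. Antiproliferative activity read after three days of treatment.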

DU-145 [11] = experiment: Antiproliferative activity against human DU145 cells at 10 uM; type: functional, cell-based; in short: as §3
DU-145 [12] = experiment: Cell cycle arrest in human DU145 cells assessed as accumulation at S phase at 10 uM after 48 hrs using propidium iodide staining by flow cytometry (reference value: 25%); type: functional
PC-3 [13] = experiment: Inhibition of colony formation in human PC3 cells at 2.5 to 10 uM after 10 days by clonogenic assay; type: functional, cell-based
In short: (§4)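 DU145 or PC3 plated at 3 × 10^2 per well and adhered 18 h. Then 2.5, 5 or 10 μM compound, DMSO or medium alone. Grown 10 days until colonies were visible. Colonies fixed in 4% paraformaldehyde and stained with 0.25% crystal violet in 25% methanol.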

DU-145 [14] = experiment: Induction of apoptosis in human DU145 cells assessed as PARP-1 cleavage at 10 uM after 24 hrs by immunoblotting; type: functional, cell-based; in short: as §2
DU-145 [15] = experiment: Inhibition of mitosis in human DU145 cells assessed as condensed chromosomes and mitotic spindles formation at 10 uM after 24 hrs by fluorescent microscopy; type: functional, cell-based
In short: (§5)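 DU145 plated at 2.5 × 10^4 on glass coverslips, 18 h. Then 10 μM compound for 24 or 48 h, or DMSO for 48 h. Fixed in 4% paraformaldehyde, permeabilized with 0.1% Triton X-100, blocked with 3% BSA. Stained with Alexa Fluor 488 anti-α-tubulin (60 min) and DAPI, then imaged by confocal microscopy for aberrant mitotic figures.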

DU-145 [16] = experiment: Inhibition of colony formation in human DU145 cells at 2.5 to 10 uM after 10 days by clonogenic assay; type: functional, cell-based; in short: as §4
DU-145 [17] = experiment: Induction of apoptosis in human DU145 cells assessed as necrotic cells at 10 uM after 72 hrs using annexin V and propidium iodide staining by flow cytometric analysis relative to control; type: functional; in short: as §1
DU-145 [18] = experiment: Induction of apoptosis in human DU145 cells assessed as PARP-1 cleavage at 10 uM after 48 to 72 hrs by immunoblotting; type: functional, cell-based; in short: as §2
DU-145 [19] = experiment: Induction of apoptosis in human DU145 cells using annexin V and propidium iodide staining at 5 uM after 24 hrs by flow cytometric analysis; type: functional; in short: as §1
PC-3 [20] = experiment: Induction of apoptosis in human PC3 cells assessed as DNA fragmentation formation at 10 uM after 48 to 72 hrs […]; type: functional, cell-based
In short: (§6)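 Cells (2 × 10^6, adherent plus floating) collected after 10 μM compound or DMSO. Lysed in 1% NP-40/EDTA/Tris, treated with RNase A (1 h, 37 °C) then proteinase K (1 h, 50 °C). Phenol–chloroform extracted, precipitated with isopropanol. Run on a 1.8% agarose gel, ethidium bromide stained, UV read for the oligonucleosomal DNA ladder.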

DU-145 [21] = experiment: Induction of apoptosis in human DU145 cells assessed as early apoptotic cells at 10 uM after 72 hrs using annexin V and propidium iodide staining by flow cytometric analysis relative to control; type: functional; in short: as §1
PC-3 [22] = experiment: Induction of apoptosis in human PC3 cells assessed as caspase-3 activation at 10 uM after 24 to 72 hrs by immunoblotting; type: functional, cell-based; in short: as §2
DU-145 [23] = experiment: Cell cycle arrest in human DU145 cells assessed as accumulation at G1 phase at 10 uM after 48 hrs using propidium iodide staining by flow cytometry (reference value: 37%); type: functional
DU-145 [24] = experiment: Induction of apoptosis in human DU145 cells assessed as caspase-3 activation at 10 uM after 24 hrs by immunoblotting; type: functional, cell-based; in short: as §2
DU-145 [25] = experiment: Cell cycle arrest in human DU145 cells assessed as accumulation at G1 phase at 10 uM after 24 hrs using propidium iodide staining by flow cytometry (reference value: 39%); type: functional
DU-145 [26] = experiment: Induction of apoptosis in human DU145 cells assessed as DNA fragmentation formation at 10 uM after 48 to 72 hrs […]; type: functional, cell-based; in short: as §6
DU-145 [27] = experiment: Induction of apoptosis in human DU145 cells assessed as late apoptotic cells at 10 uM after 24 hrs using annexin V and propidium iodide staining by flow cytometric analysis relative to control; type: functional; in short: as §1
DU-145 [28] = experiment: Antiproliferative activity against human DU145 cells by SRB assay; type: functional
DU-145 [29] = experiment: Induction of apoptosis in human DU145 cells assessed as late apoptotic cells at 10 uM after 48 hrs using annexin V and propidium iodide staining by flow cytometric analysis relative to control; type: functional; in short: as §1
DU-145 [30] = experiment: Induction of apoptosis in human DU145 cells using annexin V and propidium iodide staining at 5 uM after 72 hrs by flow cytometric analysis; type: functional; in short: as §1
DU-145 [31] = experiment: Inhibition of mitosis in human DU145 cells assessed as abnormal mitosis at 10 uM after 48 hrs by fluorescent microscopy; type: functional, cell-based; in short: as §5
DU-145 [32] = experiment: Cell cycle arrest in human DU145 cells assessed as accumulation at S phase at 10 uM after 24 hrs using propidium iodide staining by flow cytometry (reference value: 28%); type: functional
DU-145 [33] = experiment: Induction of apoptosis in human DU145 cells assessed as early apoptotic cells at 10 uM after 48 hrs using annexin V and propidium iodide staining by flow cytometric analysis relative to control; type: functional; in short: as §1
DU-145 [34] = experiment: Induction of apoptosis in human DU145 cells assessed as viable cells at 10 uM after 72 hrs using annexin V and propidium iodide staining by flow cytometric analysis relative to control; type: functional; details: DU-145, 72 h, read-out: Activity; in short: as §1
DU-145 [35] = experiment: Cell cycle arrest in human DU145 cells assessed as accumulation at G2/M phase at 10 uM after 48 hrs using propidium iodide staining by flow cytometry (reference value: 36%); type: functional
DU-145 [36] = experiment: Induction of apoptosis in human DU145 cells assessed as necrotic cells at 10 uM after 24 hrs using annexin V and propidium iodide staining by flow cytometric analysis relative to control; type: functional; in short: as §1
DU-145 [37] = experiment: Induction of apoptosis in human DU145 cells assessed as necrotic cells at 10 uM after 48 hrs using annexin V and propidium iodide staining by flow cytometric analysis relative to control; type: functional; in short: as §1

`C[C@@H]1CC[C@H]2[C@H]3[C@H](O[C@]4([C@]5(O)CC6(C)C(=O)OC5C[C@@]6(C)O)CC[C@@]31O4)[C@H]1O[C@]13CC=CC(=O)[C@]23C` [PHYSANGULIDINE A] gave a viability at 10 µM (DU-145 [1]) of 88.1%, an Activity (DU-145 [2]) of 9.2% and an Activity (DU-145 [3]) of 49%. It also gave a viability at 10 µM (DU-145 [4]) of 53.2%, an Activity (DU-145 [5]) of 90% and an Activity (DU-145 [6]) of 28.4%. For the same compound, the Activity (PC-3 [7]) was “Active”, the Activity (DU-145 [8]) was 7.44% and the Activity (DU-145 [9]) was “Active”. For the same compound, the inhibition (PC-3 [10]) was “Active”, the inhibition (DU-145 [11]) was “Active” and the Activity (DU-145 [12]) was 12%. For the same compound, the inhibition (PC-3 [13]) was “Active”, the Activity (DU-145 [14]) was “inactive” and the inhibition (DU-145 [15]) was “Active”. For the same compound, the inhibition (DU-145 [16]) was “Active”, the Activity (DU-145 [17]) was 0.308% and the Activity (DU-145 [18]) was “Active”. The Activity (DU-145 [19]) was 5.2%, the Activity (PC-3 [20]) was “Active” and the Activity (DU-145 [21]) was 46.4%. For the same compound, the Activity (PC-3 [22]) was “Active”, the Activity (DU-145 [23]) was 7% and the Activity (DU-145 [24]) was “inactive”. The Activity (DU-145 [25]) was 8%, the Activity (DU-145 [26]) was “Active” and the Activity (DU-145 [27]) was 3.71%. For the same compound, the GI50 (DU-145 [28]) was 3.6 µM, the Activity (DU-145 [29]) was 13.9% and the Activity (DU-145 [30]) was 11.5%. The inhibition (DU-145 [31]) was “Active”, the Activity (DU-145 [32]) was 37% and the Activity (DU-145 [33]) was 32.3%. The viability at 10 µM (DU-145 [34]) was 24.9%, the Activity (DU-145 [35]) was 66% and the Activity (DU-145 [36]) was 0.77%. It also gave an Activity (DU-145 [37]) of 0.604%.
